Activity calls are given as the source filed them. The rule behind the calls is not given here.
Experiments:
Rattus norvegicus [1] = organism: Rattus norvegicus; test: Induction of AMPK phosphorylation in 2 hrs serum starved rat differentiated L6 myotubes after 1 hr
Method in brief: (§1)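 Fully differentiated L6 myotubes were serum-starved 2 h, then treated 1 h across a dose series. Phospho-AMPK (Thr172) and phospho-ACC (Ser79) were detected by Western blot. Three independent experiments.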

Rattus norvegicus [2] = organism: Rattus norvegicus; test: Induction of AMPK-dependent ACC phosphorylation in 2 hrs serum starved rat differentiated L6 myotubes after 1 hr; method in brief: as §1
L6 [3] = test: Increase in glucose uptake in rat differentiated L6 myotubes after 1 hr; assay type: functional, cell-based
Method in brief: (§2)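 Fully differentiated L6 myotubes were serum-starved 2 h, then treated with compound for 15 min to 2 h (dose series at 1 h). Glucose uptake was measured relative to DMSO control. Mean of three independent experiments ± SE.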

[4] = Stability in acidic buffer at pH 2 after 6 hrs by HPLC; assay type: physicochemical; details: buffer, pH 2, 6 h
Method in brief: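 A 0.5 mg/mL solution in acetonitrile was adjusted to pH 2 with H3PO4 and analyzed over 6 h by HPLC. Conditions: C18 column at 25 °C, 58% acetonitrile in 0.05 mol/L KH2PO4/0.005 mol/L SDS, 1 mL/min, detection at 320 nm.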

L6 [5] = test: Increase in intracellular AMP:ATP ratio in rat differentiated L6 myotubes after 1 hr; assay type: functional, cell-based
Method in brief: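 Differentiated L6 myotubes were serum-starved 2 h and incubated 1 h with increasing concentrations. Intracellular AMP, ADP and ATP were measured and the AMP:ATP ratio calculated, with berberine 5 µM as positive control. Three independent experiments ± SE.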

Rattus norvegicus [6] = organism: Rattus norvegicus; test: Inhibition of electron transport protein complex 1-mediated cellular respiration in rat liver mitochondria assessed as consumption of oxygen at 2.5 to 40 uM using pyruvate as substrate
Method in brief: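 Mitochondria isolated from rat liver. Complex I substrates 5 mM pyruvate plus 2 mM malate, with excess ADP (2.4 mM). Oxygen consumption read as dose–response. Three independent experiments, n = 5–7.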

[7] = Aqueous solubility of compound in distilled water; assay type: physicochemical
Method in brief: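 Excess solid was suspended in distilled water and stirred 24 h at 25 ± 0.5 °C. The suspension was filtered, and dissolved concentration was measured by HPLC.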

[8] = Half life in 12 hrs fasting Sprague-Dawley rat at 10 mg/kg, po; assay type: ADME, organism-based; design: dose 10 mg/kg, route oral; details: in vivo
Method in brief: (§3)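 Male Sprague–Dawley rats were fasted 12 h and gavaged at 10 mg/kg. Blood was taken retro-orbitally into heparin tubes from pre-dose to 24 h. Plasma levels of parent and of berberine/dihydroberberine were measured by LC–MS/MS.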

[9] = Cmax in 12 hrs fasting Sprague-Dawley rat at 10 mg/kg, po; assay type: ADME, organism-based; design: dose 10 mg/kg, route oral; details: in vivo; method in brief: as §3
[10] = Oral bioavailability in 12 hrs fasting Sprague-Dawley rat at 10 mg/kg; assay type: ADME, organism-based; details: in vivo; method in brief: as §3
Mus musculus [11] = test: Toxicity in high fat diet-fed C57BL/6J mouse assessed as change in body weight at 15 mg/kg/day, po for 6 weeks; assay type: organism-based; design: route oral; details: in vivo, 1008 h
Method in brief: (§4)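 Male C57BL/6J mice (purchased at 6 weeks of age) fed 60 kcal% fat diet for 8 weeks, then randomized by body weight and fed glucose. Dosed orally once daily for 6 weeks in vehicle of 0.5% microcrystalline cellulose plus 1.6% lactose. Groups: high-fat vehicle, metformin 250 mg/kg positive control, chow-fed vehicle. Body weight and food intake recorded daily.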

Mus musculus [12] = test: Toxicity in high fat diet-fed C57BL/6J mouse assessed as change in food intake at 15 mg/kg/day, po for 6 weeks; assay type: organism-based; design: route oral; details: in vivo, 1008 h; method in brief: as §4
Mus musculus [13] = test: Antidiabetic activity in high fat diet-fed C57BL/6J mouse assessed as increase in glucose tolerance at 15 mg/kg/day, po for 4 weeks measured after 30 mins by intraperitoneal glucose tolerance test; assay type: functional, organism-based
Method in brief: (§5)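 High-fat-diet (60 kcal%, 8 weeks) male C57BL/6J mice were randomized by body weight and fed glucose, then dosed orally once daily in cellulose/lactose vehicle. ipGTT was done at 4 weeks: D-glucose 2 g/kg ip, glucometer readings at 0, 15, 30, 60, 90 and 120 min. n = 5–8.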

Mus musculus [14] = test: Antidiabetic activity in high fat diet-fed C57BL/6J mouse assessed as increase in glucose tolerance at 15 mg/kg/day, po for 4 weeks measured after 120 mins by intraperitoneal glucose tolerance test; assay type: functional, organism-based; method in brief: as §5
Mus musculus [15] = test: Antidiabetic activity in high fat diet-fed C57BL/6J mouse assessed as alleviation of insulin resistance at 15 mg/kg/day, po for 4 weeks measured after 60 mins by insulin tolerance test; assay type: functional, organism-based
Method in brief: (§6)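 Male C57BL/6J mice were fed a 60 kcal% fat diet for 8 weeks, randomized, then gavaged daily in 0.5% microcrystalline cellulose/1.6% lactose vehicle. ITT was run at 4 weeks: 6 h fast, insulin 0.75 U/kg ip, blood glucose at 0, 15, 30, 60, 90 and 120 min. Mean ± SE, n = 5–8.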

Mus musculus [16] = test: Antidiabetic activity in high fat diet-fed C57BL/6J mouse assessed as alleviation of insulin resistance at 15 mg/kg/day, po for 4 weeks measured after 90 mins by insulin tolerance test; assay type: functional, organism-based; method in brief: as §6
Mus musculus [17] = test: Antiobese activity in high fat diet-fed C57BL/6J mouse assessed as decrease in plasma triglyceride level at 15 mg/kg/day, po for 6 weeks; assay type: functional; design: scale not given: the % may be the effect or the level left
Method in brief: (§7)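 DIO male C57BL/6J mice received daily oral dosing in cellulose/lactose vehicle for 6 weeks and were killed after the final dose. Plasma and liver triglycerides were measured by triglyceride assay kit, and fat depots were weighed.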

Mus musculus [18] = test: Antidiabetic activity in C57BLKS/J-db/db mouse assessed as reduction of fasting blood glucose level at 50 mg/kg/day, po for 4 weeks; assay type: functional; design: scale not given: the % may be the effect or the level left
Mus musculus [19] = test: Antidiabetic activity in C57BLKS/J-db/db mouse assessed as alleviation of glucose tolerance at 50 mg/kg/day, po for 3 weeks measured after 15 mins by intraperitoneal glucose tolerance test; assay type: functional, organism-based
Method in brief: (§8)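 Male and female C57BLKS/J-db/db mice, randomized at 6 weeks of age by body weight and fed glucose, were gavaged once daily in vehicle (0.5% microcrystalline cellulose, 1.6% lactose). For ipGTT, D-glucose was given at 2 g/kg ip, and blood glucose was read by glucometer at 0, 15, 30, 60, 90 and 120 min.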

Mus musculus [20] = test: Antiobese activity in high fat diet-fed C57BL/6J mouse assessed as decrease in liver triglyceride level at 15 mg/kg/day, po for 6 weeks; assay type: functional; design: scale not given: the % may be the effect or the level left; method in brief: as §7
Mus musculus [21] = test: Antiobese activity in high fat diet-fed C57BL/6J mouse assessed as decrease in subcutaneous fat at 15 mg/kg/day, po for 6 weeks; assay type: functional; design: scale not given: the % may be the effect or the level left; method in brief: as §7
Mus musculus [22] = test: Antidiabetic activity in high fat diet-fed C57BL/6J mouse assessed as decrease in plasma insulin level at 15 mg/kg/day, po for 4 weeks; assay type: functional; design: scale not given: the % may be the effect or the level left
Method in brief: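 DIO male C57BL/6J mice (60 kcal% fat diet for 8 weeks) were gavaged daily in 0.5% microcrystalline cellulose/1.6% lactose vehicle. Plasma insulin was determined by ELISA after 4 weeks of treatment. Mean ± SE, n = 5–8.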

Mus musculus [23] = test: Antidiabetic activity in C57BLKS/J-db/db mouse assessed as decrease in fed blood glucose level at 50 mg/kg/day, po for 3 weeks; assay type: functional; design: scale not given: the % may be the effect or the level left
Mus musculus [24] = test: Antidiabetic activity in C57BLKS/J-db/db mouse assessed as decrease in fed blood glucose level at 50 mg/kg/day, po for 4 weeks; assay type: functional; design: scale not given: the % may be the effect or the level left
Mus musculus [25] = test: Antidiabetic activity in C57BLKS/J-db/db mouse assessed as reduction of fasting blood glucose level at 50 mg/kg/day, po for 3 weeks; assay type: functional; design: scale not given: the % may be the effect or the level left
Mus musculus [26] = test: Antidiabetic activity in C57BLKS/J-db/db mouse assessed as alleviation of glucose tolerance at 50 mg/kg/day, po for 3 weeks measured after 90 mins by intraperitoneal glucose tolerance test; assay type: functional, organism-based; method in brief: as §8
Mus musculus [27] = test: Antidiabetic activity in C57BLKS/J-db/db mouse assessed as alleviation of glucose tolerance at 50 mg/kg/day, po for 3 weeks measured after 120 mins by intraperitoneal glucose tolerance test; assay type: functional, organism-based; method in brief: as §8
Mus musculus [28] = test: Antiobese activity in C57BLKS/J-db/db mouse assessed as decrease in plasma triglyceride level at 50 mg/kg/day, po […]; assay type: functional; design: scale not given: the % may be the effect or the level left
Method in brief: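 db/db mice were gavaged once daily in 0.5% microcrystalline cellulose/1.6% lactose vehicle for 6 weeks and killed after the final dose. Plasma triglycerides were measured with a colorimetric triglyceride assay kit.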

Mus musculus [29] = test: Toxicity in C57BLKS/J-db/db mouse assessed as change in body weight at 50 mg/kg/day, po for 6 weeks; assay type: organism-based; design: route oral; details: in vivo, 1008 h
Method in brief: (§9)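 db/db mice (half male, half female) were dosed by oral gavage daily for 6 weeks in 0.5% microcrystalline cellulose/1.6% lactose vehicle. Body weight and food intake were recorded daily. Mice were killed after the final dose, and liver and fat depots were weighed and expressed relative to body weight.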

Mus musculus [30] = test: Toxicity in C57BLKS/J-db/db mouse assessed as change in food intake at 50 mg/kg/day, po for 6 weeks; assay type: organism-based; design: route oral; details: in vivo, 1008 h; method in brief: as §9
L6 [31] = test: Increase in glucose uptake in rat differentiated L6 myotubes at 20 uM in presence of 10 nM AMPK inhibitor compound C; assay type: functional, cell-based
Mus musculus [32] = test: Antidiabetic activity in C57BLKS/J-db/db mouse assessed as decrease in area under curve at 50 mg/kg/day, po for 4 weeks by insulin tolerance test; assay type: functional; design: scale not given: the % may be the effect or the level left
L6 [33] = test: Increase in glucose uptake in rat differentiated L6 myotubes at 2.5 uM after 1 hr; assay type: functional; method in brief: as §2
L6 [34] = test: Increase in glucose uptake in rat differentiated L6 myotubes at 20 uM after 1 hr; assay type: functional; method in brief: as §2
L6 [35] = test: Increase in glucose uptake in rat differentiated L6 myotubes after 15 mins; assay type: functional; method in brief: as §2
L6 [36] = test: Increase in glucose uptake in rat differentiated L6 myotubes after 2 hrs; assay type: functional; method in brief: as §2
L6 [37] = test: Increase in glucose uptake in rat differentiated L6 myotubes after 1 hr relative to untreated control; assay type: functional; method in brief: as §2
Mus musculus [38] = test: Toxicity in C57BLKS/J-db/db mouse assessed as change in adipose tissue mass at 50 mg/kg/day, po for 6 weeks; assay type: organism-based; design: route oral; details: in vivo, 1008 h; method in brief: as §9
Mus musculus [39] = test: Toxicity in C57BLKS/J-db/db mouse assessed as change in fat to body weight ratio at 50 mg/kg/day, po for 6 weeks; assay type: organism-based; design: route oral; details: in vivo, 1008 h; method in brief: as §9
Mus musculus [40] = test: Toxicity in C57BLKS/J-db/db mouse assessed as change in liver to body weight ratio at 50 mg/kg/day, po for 6 weeks; assay type: organism-based; design: route oral; details: in vivo, 1008 h; method in brief: as §9
L6 [41] = test: Increase in glucose uptake in rat differentiated L6 myotubes at 10 uM in presence of 100 nM PI-3 kinase inhibitor wortmannin

SMILES: COc1ccc2c(c1OC)C(C)(C)[N+]1=C(C2)c2cc3c(cc2CC1)OCO3.[Cl-] [8,8-dimethyldihydroberberine]
- Activity (Rattus norvegicus [1]): Dose-dependent effect
- Activity (Rattus norvegicus [2]): Dose-dependent effect
- Activity (L6 [3]): Dose-dependent effect
- Stability [4]: Stable
- Activity (L6 [5]): Dose-dependent effect
- inhibition (Rattus norvegicus [6]): Dose-dependent effect
- solubility [7]: 81 mg/mL
- half-life [8]: 2.9 h
- Cmax [9]: 17.8 ng/mL
- bioavailability [10]: 10%
- Activity (Mus musculus [11]): Non-toxic
- Activity (Mus musculus [12]): Non-toxic
- Activity (Mus musculus [13]): Active
- Activity (Mus musculus [14]): Active
- Activity (Mus musculus [15]): Active
- Activity (Mus musculus [16]): Active
- Activity (Mus musculus [17]): 26%
- Activity (Mus musculus [18]): 24%
- Activity (Mus musculus [19]): Active
- Activity (Mus musculus [20]): 36%
- Activity (Mus musculus [21]): 36%
- Activity (Mus musculus [22]): 45%
- Activity (Mus musculus [23]): 24%
- Activity (Mus musculus [24]): 40%
- Activity (Mus musculus [25]): 24%
- Activity (Mus musculus [26]): Active
- Activity (Mus musculus [27]): Active
- Activity (Mus musculus [28]): 38%
- Activity (Mus musculus [29]): Non-toxic
- Activity (Mus musculus [30]): Non-toxic
- Activity (L6 [31]): inactive
- Activity (Mus musculus [32]): 28%
- Activity (L6 [33]): 48%
- Activity (L6 [34]): 67%
- Activity (L6 [35]): 28%
- Activity (L6 [36]): 84%
- Activity (L6 [37]): 37%
- Activity (Mus musculus [38]): Non-toxic
- Activity (Mus musculus [39]): Non-toxic
- Activity (Mus musculus [40]): Non-toxic
- Activity (L6 [41]): Active

From ChEMBL document CHEMBL1821702, “8,8-Dimethyldihydroberberine with improved bioavailability and oral efficacy on obese and diabetic mouse models” (Bioorg Med Chem, 2010)
